CHRM4 antagonist: human M4 muscarinic receptor antagonists, primary screen, CHO cells, Fluo-8 calcium fluorescence; Muscarinic acetylcholine receptor M4 (Homo sapiens), P08173; CHO-hM4 cells, ACh EC80; inhibition, % at 3 µM; 360,000 compounds, 0.73% hits; AID 624125, 2012;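 active = inhibition above its plate's cutoff, the mean inhibition of sample wells plus 3 SD, cut at about 27% in these data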
V1R ag counter: agonists of human V1a receptor, primary screen, counter-screen for OXTR agonist project, fluorescence, CHO-V1R cells. Vasopressin V1a receptor (Homo sapiens), P37288. Fluo-8 calcium fluorescence, agonist mode; 0% DMSO, 100% 3 nM vasopressin. activation, % at 3 µM. 320,000 compounds, 0.25% hits;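 active = activation above the mean activation of all tested compounds plus 3 SD, per screening run, cut at about 20% in these data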;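 note: signal is peak over basal fluorescence ratio across a 100 second FLIPR read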
Target sequence (P37288 whole entry, looked up): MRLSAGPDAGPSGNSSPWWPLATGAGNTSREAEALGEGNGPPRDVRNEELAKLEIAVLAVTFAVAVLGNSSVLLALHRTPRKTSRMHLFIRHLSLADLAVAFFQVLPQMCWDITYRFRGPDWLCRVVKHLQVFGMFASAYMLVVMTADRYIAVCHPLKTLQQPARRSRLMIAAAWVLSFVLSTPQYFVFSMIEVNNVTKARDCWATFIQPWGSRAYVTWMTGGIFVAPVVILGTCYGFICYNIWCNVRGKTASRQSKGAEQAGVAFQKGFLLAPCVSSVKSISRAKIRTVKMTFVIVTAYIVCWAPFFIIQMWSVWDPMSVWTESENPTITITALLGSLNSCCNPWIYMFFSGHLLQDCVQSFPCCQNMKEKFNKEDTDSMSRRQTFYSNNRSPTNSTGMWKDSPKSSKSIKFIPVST
CHRM4 agonist: human M4 muscarinic receptor agonists, primary screen, CHO-K1 cells, Fluo-8 calcium fluorescence | 360,000 compounds, 0.14% hits | activation, % at 3 µM | CHO-K1 hM4/Gqi5; vehicle 0%, full acetylcholine response 100% | Muscarinic acetylcholine receptor M4 (Homo sapiens), P08173;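 active = activation above the run mean over all test wells plus 3 SD, cut at about 32% in these data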;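 note: peak over basal fluorescence ratio per well then scaled between controls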
OXTR potentiate: human OXTR potentiators, primary screen, fluorescence, CHO-OTR cells, Fluo-8 calcium. Oxytocin receptor (Homo sapiens), P30559. Fluo-8 calcium fluorescence, potentiator mode; 0% = oxytocin EC15, 100% = EC100. activation, % at 3 µM. 320,000 compounds, 0.061% hits;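 active = activation above that plate's cutoff, the mean activation of tested compounds plus 3 SD, cut at about 6.6% in these data, passing the limit was not always enough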
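Replication – single well per compound, singlicate · Assay system – CHO cell line stably expressing human OTR · Timing – 6 min pre-incubation, 100 s read · Measure – normalized max/min fluorescence ratio, % activation · Doses – 3.0 µM, one dose · Detection – Fluo-8 calcium dye fluorescence · Probe or stimulus – oxytocin near EC15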
OXTR agonist: human OXTR agonists, primary screen, fluorescence, CHO-OTR cells, Fluo-8 calcium; Oxytocin receptor (Homo sapiens), P30559; Fluo-8 calcium fluorescence; normalized: DMSO 0%, oxytocin 100%; activation, % at 3 µM; 320,000 compounds, 0.32% hits; AID 2435, 2010;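 active = activation above the mean of all tested compounds plus 3 SD, cutoff set per screening run, cut at about 20% in these data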;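 note: peak over basal fluorescence ratio from a 100 s FLIPR kinetic read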
M4 PAM: human M4 muscarinic receptor positive allosteric modulators, primary screen, CHO-K1 cells, Fluo-8 calcium fluorescence. activation, % at 3 µM. Muscarinic acetylcholine receptor M4 (Homo sapiens), P08173. 360,000 compounds, 0.4% hits. CHO-K1 hM4/Gqi5, ACh EC20; 0% = ACh EC20, 100% = maximal ACh;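 active = activation above its plate's cutoff, the mean activation of sample wells plus 3 SD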
OXTR agonist cf: human OXTR agonists, confirmation, fluorescence, CHO-OTR cells, triplicate; activation, % at 3 µM; shares compounds with OXTR agonist; Fluo-8 calcium fluorescence, agonist; 390 compounds, 20% hits;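 active = mean activation above about 20% derived from the earlier single-dose screen, limit read from the data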;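 note: peak over minimum fluorescence ratio per well during a 100 second FLIPR read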
V1aR counter 3x: V1a receptor agonists, calcium signal, counter-screen for OXTR agonist project, triplicate, fluorescence, CHO-V1R cells; shares compounds with OXTR agonist; Fluo-8 calcium fluorescence; activation, % at 3 µM; 390 compounds, 10% hits; AID 434991, 2010;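 active = mean activation over triplicate exceeds the hit threshold set in the earlier primary screen, cut at about 20% in these data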;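 note: peak over basal fluorescence ratio within a 100 second read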
Large screens that a line does not name were inactive (follow-up assays come after a bar, where shown); ! = a repeat was not active. Sampled rows, rich in hits. Any-hit rate of the full collection: about 1.5%.

CCOC(=O)c1c(C)n(-c2ccc(C)cc2)c2ccc(OCC(O)CNCC3CCCO3)cc12 (stereo unspecified)	OXTR agonist 20 | OXTR agonist cf inactive | V1aR counter 3x inactive
N#Cc1ccsc1NC(=O)c1ccc(Cl)c([N+](=O)[O-])c1	OXTR agonist 22 | OXTR agonist cf inactive | V1aR counter 3x inactive
Cc1ccc(NC(=O)CN2C(=O)NC(C)(c3ccc(Cl)cc3)C2=O)cc1 (stereo unspecified)	OXTR agonist 22 | OXTR agonist cf inactive | V1aR counter 3x inactive
CC(C)(C)CC(C)(C)NC(=O)c1ccccc1	none
COc1cc(CNCCO)cc(Cl)c1OCc1ccc(Cl)cc1Cl	OXTR agonist 20 | OXTR agonist cf inactive | V1aR counter 3x inactive
CCOC(=O)CN1C(=O)N(CC(=O)OCC)C(c2ccccc2)(c2ccccc2)C1=O	none
CC1(c2ccc(OC(F)F)cc2)NC(=O)N(CC(=O)Nc2ccc(Cl)cc2F)C1=O (stereo unspecified)	OXTR agonist 34 | OXTR agonist cf 24 | V1aR counter 3x 22
Cc1ccc(C2(C)NC(=O)N(CC(=O)N3CCc4ccccc43)C2=O)cc1 (stereo unspecified)	OXTR agonist 20 | OXTR agonist cf inactive | V1aR counter 3x inactive
COc1cc(CNCc2ccccn2)ccc1OCc1ccc(Cl)cc1Cl	CHRM4 antagonist 33, OXTR agonist 25 | OXTR agonist cf inactive | V1aR counter 3x inactive
C=CCN1CC2(c3ccccc3)CN(CC=C)CC(c3ccccc3)(C1)C2=O	none
Cc1ccc(S(=O)(=O)c2c(C)nn(C(C)(C)C)c2OC(=O)C(C)(C)C)cc1	OXTR agonist 21 | OXTR agonist cf inactive | V1aR counter 3x inactive
COc1ccc(C2=NO[C@@H]3C(=O)N(C4CCCCC4)C(=O)[C@H]23)cc1OC	OXTR agonist 21 | OXTR agonist cf inactive | V1aR counter 3x inactive
C1CCC(C(CC2CCCCN2)C2CCCCC2)CC1 (stereo unspecified)	CHRM4 antagonist 35!, OXTR agonist 21! | OXTR agonist cf inactive | V1aR counter 3x inactive
COc1ccc(CC2(CO)CCN(CC3=Cc4cc(Cl)ccc4OC3)CC2)cc1	CHRM4 antagonist 29, OXTR agonist 23 | OXTR agonist cf inactive | V1aR counter 3x inactive
COc1ccc(C(=O)/C(C#N)=N/Nc2ccc([N+](=O)[O-])cc2)cc1	OXTR agonist 20 | OXTR agonist cf inactive | V1aR counter 3x inactive
Cn1c(=O)c(NC2CCCCC2)c2c3c(cccc31)C(=O)c1ccccc1-2	none (no result: V1R ag counter, OXTR potentiate, OXTR agonist)
CCCCN(C)C(=O)c1ccc(Nc2nc(C(N)COCc3ccccc3)cs2)nc1 (stereo unspecified)	none (no result: V1R ag counter, OXTR potentiate, OXTR agonist)
Cc1ccc(C(NC(=O)Nc2ccccn2)C(Cl)(Cl)Cl)cc1F (stereo unspecified)	none
CS(=O)(=O)c1ccc(Cl)c(NC(=O)COC(=O)CCN2C(=O)C3CC=CCC3C2=O)c1 (stereo unspecified)	none (no result: V1R ag counter, OXTR potentiate, OXTR agonist)
CCCCC1(c2ccc(F)cc2)NC(=O)N(CC(=O)Nc2ccc(N3CCOCC3)cc2)C1=O (stereo unspecified)	OXTR agonist 21 | OXTR agonist cf inactive | V1aR counter 3x inactive
COc1cccc(CN2CCN(CC#Cc3ccccc3)CC2CCO)c1 (stereo unspecified)	none (no result: V1R ag counter, OXTR potentiate, OXTR agonist)
CCC(=O)Nc1ccc(NC(=S)NC(=O)/C=C/c2ccco2)cc1	none
COc1ccc(-c2ccc(CN3C(C(C)C)C(=O)N(Cc4cn(CC5CCCCC5)nn4)CCS3(=O)=O)cc2)cc1OC (stereo unspecified)	none (no result: V1R ag counter, OXTR potentiate, OXTR agonist)
O=C(Nc1ncc([N+](=O)[O-])s1)c1cccs1	OXTR agonist 21! | OXTR agonist cf inactive | V1aR counter 3x inactive
O=C(N/N=C/c1cc(Cl)c(O)c(Cl)c1)c1cc2c(ccc3ccccc32)o1	none
COc1ccc(CN2CCC(C(=O)c3cccc(Cl)c3)CC2)cc1	none
CCCCCNCc1ccc(Cl)cc1	none
Cc1ccc(C(=O)NCC(=O)OCC(=O)N(CC(C)C)c2c(N)n(Cc3ccccc3)c(=O)[nH]c2=O)s1	none (no result: V1R ag counter, OXTR potentiate, OXTR agonist)
CCCN1C(=O)S/C(=C/c2ccc(N3CCOCC3)o2)C1=O	CHRM4 antagonist 31, OXTR agonist 20 | OXTR agonist cf 31 | V1aR counter 3x 55
CC1(c2ccc(OC(F)F)cc2)NC(=O)N(CC(=O)Nc2ccc(F)cc2)C1=O (stereo unspecified)	CHRM4 agonist 32, OXTR agonist 27 | OXTR agonist cf inactive | V1aR counter 3x inactive
Cc1c2c([n+]3n1CCC3)CC(C)(C)CC2=O	none
COc1cccc(/C=C2/CCC(CN(C)C)C2=O)c1 (stereo unspecified)	none (no result: V1R ag counter, OXTR potentiate, OXTR agonist)
CCOC(=O)c1c(S(=O)(=O)N2CCC(C)CC2)c(C)n(C)c1C	none
O=C(NCc1nnnn1-c1ccc(F)cc1)C(=O)c1c[nH]c2ccccc12	none (no result: V1R ag counter, OXTR potentiate, OXTR agonist)
Fc1ccc(OCCOCCN2CCCC2)cc1	none
CN1CCS/C1=C/C=C1\SC(=S)N(CC(=O)O)C1=O	OXTR agonist 33 | OXTR agonist cf 31 | V1aR counter 3x 38
COc1cc(/C=C2\Oc3cc(O)ccc3C2=O)ccc1O	OXTR agonist 22 | OXTR agonist cf inactive | V1aR counter 3x 21
COc1ccc(C(CCNCc2ccc(OC(C)C)cc2)c2ccccc2OC)cc1 (stereo unspecified)	OXTR agonist 22 | OXTR agonist cf inactive | V1aR counter 3x inactive
COc1cccc2c1C(=N)c1c(O)c3c(c(O)c1C2=O)CC(O)(C(C)=O)CC3OC1CC(N)C(O)C(C)O1 (stereo unspecified)	none (no result: V1R ag counter, OXTR potentiate, OXTR agonist)
COc1ccc(/C=C(/NC(=O)c2ccco2)C(=O)Nc2cccc(C(=O)O)c2)cc1	none
